Experimental data as given in ChEMBL document CHEMBL4818995, “Dual nicotinamide phosphoribosyltransferase and epidermal growth factor receptor inhibitors for the treatment of cancer” (Eur J Med Chem, 2021).
Values belong to the compound of their own block, whether it stands above or below them.

How the values were obtained:
[1] = system: MCF7; assay: Antiproliferative activity against human MCF-7 cells assessed as inhibition of cell growth after 72 hrs by CCK8 assay; details: MCF7, 72 h
[2] = Toxicity in BALB/c nude mouse xenografted with human NCI-H1975 cells assessed as changes in body weight at 60 mg/kg, iv administered 5 days a week for 3 weeks; assay type: organism-based; details: in vivo, 504 h
Procedure, shortened: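 Female BALB/c nude mice aged 4-6 weeks, H1975 cells (3 × 10^6 in 0.1 ml RPMI-1640) implanted subcutaneously in the right flank. At day 12, tumors ~150 mm3, mice grouped n=6. […] Test agent in 5% ethanol/5% DMSO/10% Cremophor EL/80% saline at 60 mg/kg i.v. five times weekly. Vehicle group received i.v. vehicle. Tumor and body weight recorded daily by caliper; TV = width² × length × 0.5. Mean ± SD, Student's t-test.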

[3] = target: Epidermal growth factor receptor (Homo sapiens, UniProt P00533, L858R); assay: Inhibition of N-terminal GST-tagged human recombinant EGFR L858R mutant (668 to 1210 residues) expressed in baculovirus expression system by Z'-LYTE kinase assay
Epidermal growth factor receptor (Homo sapiens, UniProt P00533, L858R), sequence (P00533 25-1210 L858R limits assumed): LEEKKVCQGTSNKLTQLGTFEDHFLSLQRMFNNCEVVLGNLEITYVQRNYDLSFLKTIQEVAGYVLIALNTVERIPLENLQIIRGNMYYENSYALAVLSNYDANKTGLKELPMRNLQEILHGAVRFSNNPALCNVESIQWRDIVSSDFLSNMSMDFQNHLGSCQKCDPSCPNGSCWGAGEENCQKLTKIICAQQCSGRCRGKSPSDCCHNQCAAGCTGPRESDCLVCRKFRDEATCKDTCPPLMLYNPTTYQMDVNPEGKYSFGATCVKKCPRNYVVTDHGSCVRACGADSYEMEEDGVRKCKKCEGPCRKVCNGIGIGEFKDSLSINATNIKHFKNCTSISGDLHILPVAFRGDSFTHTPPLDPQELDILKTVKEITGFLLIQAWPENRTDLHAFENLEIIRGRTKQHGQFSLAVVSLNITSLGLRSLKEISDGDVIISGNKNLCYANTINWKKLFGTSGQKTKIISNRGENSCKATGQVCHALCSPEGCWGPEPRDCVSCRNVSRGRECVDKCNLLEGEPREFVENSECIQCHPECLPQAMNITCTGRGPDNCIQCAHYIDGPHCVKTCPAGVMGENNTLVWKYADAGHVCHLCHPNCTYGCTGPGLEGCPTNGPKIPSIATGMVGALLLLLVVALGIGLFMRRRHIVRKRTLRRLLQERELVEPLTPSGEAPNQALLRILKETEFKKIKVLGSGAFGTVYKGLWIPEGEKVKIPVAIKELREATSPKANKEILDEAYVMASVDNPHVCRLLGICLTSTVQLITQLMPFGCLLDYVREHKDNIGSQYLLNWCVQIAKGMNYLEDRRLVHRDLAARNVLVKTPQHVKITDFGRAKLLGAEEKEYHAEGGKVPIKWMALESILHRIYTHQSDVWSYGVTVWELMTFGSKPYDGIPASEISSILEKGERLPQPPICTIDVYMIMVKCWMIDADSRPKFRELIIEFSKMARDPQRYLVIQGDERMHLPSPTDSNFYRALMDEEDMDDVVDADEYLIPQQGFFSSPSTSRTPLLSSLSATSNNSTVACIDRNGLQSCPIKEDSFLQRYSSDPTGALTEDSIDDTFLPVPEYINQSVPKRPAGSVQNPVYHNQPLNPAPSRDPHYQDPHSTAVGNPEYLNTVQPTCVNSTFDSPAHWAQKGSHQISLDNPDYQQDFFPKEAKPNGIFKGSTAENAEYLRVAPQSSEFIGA

[4] = target: Epidermal growth factor receptor (Homo sapiens, UniProt P00533, L861Q); assay: Inhibition of N-terminal GST-tagged human recombinant EGFR L861Q mutant (668 to 1210 residues) expressed in baculovirus expression system by Z'-LYTE kinase assay
Epidermal growth factor receptor (Homo sapiens, UniProt P00533, L861Q), sequence (P00533 25-1210 L861Q limits assumed): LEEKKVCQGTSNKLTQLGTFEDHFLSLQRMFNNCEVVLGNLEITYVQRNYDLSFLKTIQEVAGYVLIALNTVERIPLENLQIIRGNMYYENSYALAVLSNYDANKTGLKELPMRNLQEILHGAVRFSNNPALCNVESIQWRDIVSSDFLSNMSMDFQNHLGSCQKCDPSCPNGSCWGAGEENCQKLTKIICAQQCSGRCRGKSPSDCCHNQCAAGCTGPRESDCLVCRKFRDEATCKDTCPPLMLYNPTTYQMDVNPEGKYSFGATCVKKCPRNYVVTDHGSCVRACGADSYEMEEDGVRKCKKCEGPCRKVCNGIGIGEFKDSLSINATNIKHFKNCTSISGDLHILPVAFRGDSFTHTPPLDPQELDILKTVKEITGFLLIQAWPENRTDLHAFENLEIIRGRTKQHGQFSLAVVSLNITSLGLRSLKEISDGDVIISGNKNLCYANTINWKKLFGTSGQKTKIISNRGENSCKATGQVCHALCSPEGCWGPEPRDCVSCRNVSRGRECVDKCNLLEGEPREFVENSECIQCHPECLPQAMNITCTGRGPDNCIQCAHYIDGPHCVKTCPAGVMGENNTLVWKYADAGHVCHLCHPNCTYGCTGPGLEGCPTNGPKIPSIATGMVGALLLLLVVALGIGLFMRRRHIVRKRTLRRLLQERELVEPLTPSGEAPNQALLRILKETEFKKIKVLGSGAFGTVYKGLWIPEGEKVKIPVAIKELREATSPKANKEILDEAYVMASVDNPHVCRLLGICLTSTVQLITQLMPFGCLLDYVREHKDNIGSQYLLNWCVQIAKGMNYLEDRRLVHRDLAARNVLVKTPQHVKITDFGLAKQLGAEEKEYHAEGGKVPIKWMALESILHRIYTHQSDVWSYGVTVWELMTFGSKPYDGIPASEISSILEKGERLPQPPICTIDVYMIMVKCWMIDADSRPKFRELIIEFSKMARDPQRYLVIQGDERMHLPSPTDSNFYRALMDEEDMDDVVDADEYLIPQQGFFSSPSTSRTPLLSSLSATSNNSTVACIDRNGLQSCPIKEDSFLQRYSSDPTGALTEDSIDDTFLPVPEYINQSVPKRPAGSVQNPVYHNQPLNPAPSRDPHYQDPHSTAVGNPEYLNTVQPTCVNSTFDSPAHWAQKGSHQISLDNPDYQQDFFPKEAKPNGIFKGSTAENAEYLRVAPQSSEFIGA

[5] = target: Epidermal growth factor receptor (Homo sapiens, UniProt P00533); assay: Inhibition of N-terminal GST-tagged human recombinant EGFR cytoplasmic domain (668 to 1210 residues) expressed in baculovirus expression system by Z'-LYTE kinase assay
Epidermal growth factor receptor (Homo sapiens, UniProt P00533), sequence (P00533 whole entry, the tested form may be a part): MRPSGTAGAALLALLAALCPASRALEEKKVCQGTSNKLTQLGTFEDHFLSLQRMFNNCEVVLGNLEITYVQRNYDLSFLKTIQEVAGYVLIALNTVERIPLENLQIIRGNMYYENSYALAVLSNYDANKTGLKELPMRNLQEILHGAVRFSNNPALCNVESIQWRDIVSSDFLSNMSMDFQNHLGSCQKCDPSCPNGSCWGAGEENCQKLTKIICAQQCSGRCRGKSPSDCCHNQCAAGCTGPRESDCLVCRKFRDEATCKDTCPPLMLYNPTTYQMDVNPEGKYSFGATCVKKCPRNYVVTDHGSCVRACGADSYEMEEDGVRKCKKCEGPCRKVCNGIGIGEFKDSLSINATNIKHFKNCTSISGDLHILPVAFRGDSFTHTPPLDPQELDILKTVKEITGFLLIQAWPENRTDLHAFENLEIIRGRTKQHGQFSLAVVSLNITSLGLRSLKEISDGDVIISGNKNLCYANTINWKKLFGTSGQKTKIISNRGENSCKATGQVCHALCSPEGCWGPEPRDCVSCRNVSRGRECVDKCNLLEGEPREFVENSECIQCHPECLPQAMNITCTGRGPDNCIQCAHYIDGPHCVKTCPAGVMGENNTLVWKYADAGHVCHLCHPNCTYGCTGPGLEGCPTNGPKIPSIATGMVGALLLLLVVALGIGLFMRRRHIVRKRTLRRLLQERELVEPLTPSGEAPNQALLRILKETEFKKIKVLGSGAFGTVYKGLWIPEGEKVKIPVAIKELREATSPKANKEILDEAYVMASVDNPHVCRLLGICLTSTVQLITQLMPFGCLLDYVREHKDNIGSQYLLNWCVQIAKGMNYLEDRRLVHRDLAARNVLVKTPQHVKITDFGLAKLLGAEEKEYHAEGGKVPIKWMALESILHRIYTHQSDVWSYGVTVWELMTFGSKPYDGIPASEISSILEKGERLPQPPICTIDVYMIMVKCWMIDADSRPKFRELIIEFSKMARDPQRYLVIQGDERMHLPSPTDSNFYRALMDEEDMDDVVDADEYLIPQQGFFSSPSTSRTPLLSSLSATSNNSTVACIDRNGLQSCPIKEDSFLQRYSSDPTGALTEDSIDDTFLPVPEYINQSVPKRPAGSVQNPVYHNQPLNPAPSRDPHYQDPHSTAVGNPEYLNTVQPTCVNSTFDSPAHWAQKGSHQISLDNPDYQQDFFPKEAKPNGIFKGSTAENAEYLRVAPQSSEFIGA

[6] = system: K562; assay: Antiproliferative activity against human K562 cells assessed as inhibition of cell growth after 72 hrs by CCK8 assay; details: K562, 72 h
[7] = system: Huh-7; assay: Antiproliferative activity against human Huh-7 cells assessed as inhibition of cell growth after 72 hrs by CCK8 assay; assay type: functional, cell-based
Procedure, shortened: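 Cells kept in RPMI or DMEM with 10% FBS and 1% penicillin/streptomycin, 37 °C, 5% CO2. Plated at 400-800 cells/well, treated with a range of test concentrations or vehicle for 72 h. CCK8 reagent added, absorbance read at 450 nm.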

[8] = system: NCI-H1975; assay: Antiproliferative activity against human NCI-H1975 cells harboring EGFR L858R/T790M double mutant assessed as inhibition of cell growth; assay type: functional
[9] = target: Epidermal growth factor receptor (Homo sapiens, UniProt P00533, T790M); assay: Inhibition of N-terminal GST-tagged human recombinant EGFR T790M mutant (668 to 1210 residues) expressed in baculovirus expression system by Z'-LYTE kinase assay
Epidermal growth factor receptor (Homo sapiens, UniProt P00533, T790M), sequence (P00533 25-1210 T790M limits assumed): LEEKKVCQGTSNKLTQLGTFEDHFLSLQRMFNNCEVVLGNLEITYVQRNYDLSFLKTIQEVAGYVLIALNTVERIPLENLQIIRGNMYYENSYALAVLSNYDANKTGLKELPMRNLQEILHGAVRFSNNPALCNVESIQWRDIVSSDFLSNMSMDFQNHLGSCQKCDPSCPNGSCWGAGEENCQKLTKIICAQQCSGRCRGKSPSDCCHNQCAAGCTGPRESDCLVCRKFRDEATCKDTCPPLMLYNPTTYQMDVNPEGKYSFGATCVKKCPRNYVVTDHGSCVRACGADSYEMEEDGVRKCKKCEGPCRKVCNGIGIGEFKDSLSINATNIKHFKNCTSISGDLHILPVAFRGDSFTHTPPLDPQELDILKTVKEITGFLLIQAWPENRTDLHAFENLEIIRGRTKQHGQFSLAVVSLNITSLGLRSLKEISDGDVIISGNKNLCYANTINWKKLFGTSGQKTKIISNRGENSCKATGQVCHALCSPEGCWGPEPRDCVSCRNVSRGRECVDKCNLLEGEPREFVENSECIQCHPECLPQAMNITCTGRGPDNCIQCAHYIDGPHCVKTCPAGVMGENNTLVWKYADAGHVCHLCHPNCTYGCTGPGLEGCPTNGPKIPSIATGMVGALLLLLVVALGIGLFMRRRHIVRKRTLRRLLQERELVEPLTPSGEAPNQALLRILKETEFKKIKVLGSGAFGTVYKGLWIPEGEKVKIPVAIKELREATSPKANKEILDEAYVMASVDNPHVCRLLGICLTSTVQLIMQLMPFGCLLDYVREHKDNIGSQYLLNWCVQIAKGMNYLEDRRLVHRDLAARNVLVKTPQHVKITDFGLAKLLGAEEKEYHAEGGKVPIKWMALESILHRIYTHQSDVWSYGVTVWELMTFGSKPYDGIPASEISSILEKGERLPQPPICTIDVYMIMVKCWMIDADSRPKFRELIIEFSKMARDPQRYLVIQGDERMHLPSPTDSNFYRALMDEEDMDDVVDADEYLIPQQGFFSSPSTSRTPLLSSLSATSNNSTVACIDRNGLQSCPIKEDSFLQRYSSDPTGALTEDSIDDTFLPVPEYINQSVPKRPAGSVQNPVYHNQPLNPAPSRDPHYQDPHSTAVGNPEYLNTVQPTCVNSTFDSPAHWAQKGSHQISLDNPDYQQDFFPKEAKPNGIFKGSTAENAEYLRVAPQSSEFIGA

Compound: C#Cc1cccc(Nc2ncnc3cc(OC)c(OCCCCCN/C(=N\C#N)Nc4ccncc4)cc23)c1
GI50 [1]: 0.1 nM
Activity [2]: Non-Toxic
IC50 [3]: 0.26 nM
IC50 [4]: 0.26 nM
IC50 [5]: 0.23 nM
GI50 [6]: 38 nM
GI50 [7]: 1.64 nM
GI50 [8]: 78.3 nM
IC50 [9]: 153 nM

Compound: C#Cc1cccc(Nc2ncnc3cc(OC)c(OCCCCCN/C(=N\C#N)Nc4cccnc4)cc23)c1
GI50 [1]: 0.98 nM
IC50 [3]: 0.41 nM
IC50 [4]: 0.46 nM
IC50 [5]: 0.52 nM
GI50 [6]: 175 nM
GI50 [7]: 62.9 nM
IC50 [9]: 228 nM

Compound: C#Cc1cccc(Nc2ncnc3cc(OC)c(OCCCCCCCN/C(=N\C#N)Nc4cccnc4)cc23)c1
GI50 [1]: 0.63 nM
IC50 [3]: 0.48 nM
IC50 [4]: 0.49 nM
IC50 [5]: 0.538 nM
GI50 [6]: 42.1 nM
GI50 [7]: 9.94 nM
IC50 [9]: 448 nM

Compound: C#Cc1cccc(Nc2ncnc3cc(OC)c(OCCCCCCN/C(=N\C#N)Nc4ccncc4)cc23)c1
GI50 [1]: 0.15 nM
IC50 [3]: 0.32 nM
IC50 [4]: 0.36 nM
IC50 [5]: 0.35 nM
GI50 [6]: 7.47 nM
GI50 [7]: 1.87 nM
IC50 [9]: 323 nM

Compound: C#Cc1cccc(Nc2ncnc3cc(OC)c(OCCCCCCCN/C(=N\C#N)Nc4ccncc4)cc23)c1
GI50 [1]: 0.21 nM
IC50 [3]: 0.46 nM
IC50 [4]: 0.55 nM
IC50 [5]: 0.473 nM
GI50 [6]: 50.9 nM
GI50 [7]: 1.81 nM
IC50 [9]: 581 nM

Compound: C#Cc1cccc(Nc2ncnc3cc(OC)c(OCCCCCCN/C(=N\C#N)Nc4cccnc4)cc23)c1
GI50 [1]: 0.16 nM
IC50 [3]: 0.38 nM
IC50 [4]: 0.38 nM
IC50 [5]: 0.32 nM
GI50 [6]: 24.6 nM
IC50 [9]: 326 nM

GI50 [1]: 4.85 nM
GI50 [6]: 2.76 nM
GI50 [7]: 7.41 nM
Compound: CC(=O)O[C@H]1C(=O)[C@@]2(C)[C@H]([C@H](OC(=O)c3ccccc3)[C@]3(O)C[C@H](OC(=O)[C@H](O)[C@@H](NC(=O)c4ccccc4)c4ccccc4)C(C)=C1C3(C)C)[C@]1(OC(C)=O)CO[C@@H]1C[C@@H]2O [PACLITAXEL]
